According to ChEMBL document CHEMBL1141207, “Novel cell-penetrating alpha-keto-amide calpain inhibitors as potential treatment for muscular dystrophy” (Bioorg Med Chem Lett, 2005):
pIC50: −log10 of the molar value.

Columns and labels:
[1] = target: T1, Calpain-1 catalytic subunit (Sus scrofa, UniProt P35750); experiment: Inhibitory activity against porcine calpain I using Suc-Leu-Tyr-AMC fluorogenic substrate
T1 sequence (P35750 whole entry): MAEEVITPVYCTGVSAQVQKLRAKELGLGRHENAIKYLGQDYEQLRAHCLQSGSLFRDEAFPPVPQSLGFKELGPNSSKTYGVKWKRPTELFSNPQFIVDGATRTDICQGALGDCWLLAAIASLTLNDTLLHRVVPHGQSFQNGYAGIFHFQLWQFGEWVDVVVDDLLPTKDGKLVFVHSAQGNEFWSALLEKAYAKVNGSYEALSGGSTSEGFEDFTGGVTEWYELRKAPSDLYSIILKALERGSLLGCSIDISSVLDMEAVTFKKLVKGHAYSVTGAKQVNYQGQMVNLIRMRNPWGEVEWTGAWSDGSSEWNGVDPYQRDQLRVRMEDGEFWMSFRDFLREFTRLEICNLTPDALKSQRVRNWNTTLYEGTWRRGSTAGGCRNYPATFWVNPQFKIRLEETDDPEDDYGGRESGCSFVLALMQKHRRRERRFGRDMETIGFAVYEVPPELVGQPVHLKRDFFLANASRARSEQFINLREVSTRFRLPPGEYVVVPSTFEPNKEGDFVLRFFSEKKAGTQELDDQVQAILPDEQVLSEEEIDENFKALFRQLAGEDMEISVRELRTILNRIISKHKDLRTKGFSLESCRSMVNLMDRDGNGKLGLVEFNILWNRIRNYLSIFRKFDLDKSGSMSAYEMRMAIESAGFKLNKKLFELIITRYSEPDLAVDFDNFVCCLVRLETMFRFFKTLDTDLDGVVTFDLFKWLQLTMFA
How it was run: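 Purified porcine calpain I, cell-free; hydrolysis of fluorogenic Suc-Leu-Tyr-AMC followed as fluorescence increase over 30 min (ex 360 nm, em 440 nm); IC50 values are means of triplicates.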

[2] = Inhibition of calpain I in C2C12 myoblasts loaded with Suc-Leu-Tyr-AMC; type: functional, Mus musculus
How it was run: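 Cultured C2C12 myoblasts loaded with fluorogenic Suc-Leu-Tyr-AMC before the experiment; cellular calpain activated with Ca2+-ionophore Br-A-23187, then substrate hydrolysis by cellular calpain measured by fluorescence; IC50 values are means of triplicates.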

Row | Structure (SMILES) | pIC50 [1] | pIC50 [2]
1 | CCNC(=O)C(=O)[C@H](CC(C)C)NC(=O)[C@@H](NC(=O)CCCCC1CCSS1)C(C)C (stereo partly drawn) | 6.30 | 6.60
2 | CCNC(=O)C(=O)[C@H](Cc1ccc(Cl)cc1)NC(=O)[C@@H](NC(=O)CCCCC1CCCS1)C(C)C (stereo partly drawn) | 7.00 | 6.40
3 | CCNC(=O)C(=O)[C@H](Cc1ccc(C#N)cc1)NC(=O)[C@@H](NC(=O)CCCCC1CCSS1)C(C)C (stereo partly drawn) | 6.92 | 5.30
4 | CCNC(=O)C(=O)[C@H](Cc1ccc(Cl)cc1)NC(=O)[C@@H](NC(=O)CCCCc1ccccc1)C(C)C | 7.22 | 5.82
5 | CCNC(=O)C(=O)[C@H](Cc1ccc(Cl)cc1)NC(=O)[C@@H](NC(=O)CCNC(=O)CCCCC1CCSS1)C(C)C (stereo partly drawn) | 7.40 | 4.52
6 | CCNC(=O)C(=O)[C@H](Cc1ccc(C(F)(F)F)cc1)NC(=O)[C@@H](NC(=O)CCCCC1CCSS1)C(C)C (stereo partly drawn) | 6.70 | 5.96
7 | CCNC(=O)C(=O)[C@H](Cc1ccc(C(C)(C)C)cc1)NC(=O)[C@@H](NC(=O)CCCCC1CCSS1)C(C)C (stereo partly drawn) | 6.40 | 5.74
8 | CCNC(=O)C(=O)[C@H](Cc1ccc(F)cc1)NC(=O)[C@@H](NC(=O)CCCCC1CCSS1)C(C)C (stereo partly drawn) | 7.00 | 5.60
9 | CCNC(=O)C(=O)[C@@H](NC(=O)[C@@H](NC(=O)CCCCC1CCSS1)C(C)C)c1ccccc1 (stereo partly drawn) | 6.40 | 5.70
10 | CCNC(=O)C(=O)[C@H](Cc1ccc(Cl)cc1)NC(=O)[C@H](CC(C)(C)C)NC(=O)CCCCC1CCSS1 (stereo partly drawn) | 7.00 | 5.46
11 | CCNC(=O)C(=O)[C@H](CC1CCCCC1)NC(=O)[C@@H](NC(=O)CCCCC1CCSS1)C(C)C (stereo partly drawn) | 6.60 | 5.52
12 | CCNC(=O)C(=O)[C@H](Cc1ccc(Cl)cc1)NC(=O)[C@@H](NC(=O)CCCC[C@@H]1SC[C@@H]2NC(=O)N[C@@H]21)C(C)C | 7.00 | 5.30
13 | CCNC(=O)C(=O)[C@H](Cc1ccc(F)c(F)c1)NC(=O)[C@@H](NC(=O)CCCCC1CCSS1)C(C)C (stereo partly drawn) | 7.00 | 6.15
14 | CCNC(=O)C(=O)[C@H](Cc1ccc(Cl)cc1)NC(=O)[C@@H](NC(=O)CCCCC1CCSS1)C(C)(C)C (stereo partly drawn) | < 6.00 | –
15 | CCNC(=O)C(=O)[C@@H](NC(=O)[C@@H](NC(=O)CCCCC1CCSS1)C(C)C)C(c1ccccc1)c1ccccc1 (stereo partly drawn) | < 6.00 | –
16 | CCCCCCCCCCCC(=O)N[C@H](C(=O)N[C@@H](Cc1ccc(Cl)cc1)C(=O)C(=O)NCC)C(C)C | < 6.00 | –
17 | CCNC(=O)C(=O)[C@H](Cc1ccc(Br)cc1)NC(=O)[C@@H](NC(=O)CCCCC1CCSS1)C1CCCCC1 (stereo partly drawn) | < 6.00 | –

Next, values leading:

Row | pIC50 [1] | pIC50 [2] | Structure (SMILES)
18 | 7.41 | 6.40 | CCNC(=O)C(=O)[C@@H](Cc1ccc(Br)cc1)NC(=O)[C@H](CC(C)C)NC(=O)CCCCC1CCSS1 (stereo partly drawn)
19 | 6.74 | 5.05 | CCNC(=O)C(=O)[C@H](Cc1ccc(Br)cc1)NC(=O)[C@@H](NC(=O)CCCCC1CCSS1)C(C)CC (stereo partly drawn)
20 | 6.82 | 5.60 | CCNC(=O)C(=O)[C@H](Cc1ccc(O)cc1)NC(=O)[C@@H](NC(=O)CCCCC1CCSS1)C(C)C (stereo partly drawn)
21 | < 6.00 | – | CC(C)C[C@H](NC(=O)CCCCC1CCSS1)C(=O)NC(Cc1ccc(Br)cc1)C(=O)C(=O)N1CCOCC1 (stereo partly drawn)
22 | < 6.00 | – | CC(C)C[C@H](NC(=O)CCCCC1CCSS1)C(=O)NC(Cc1ccc(Br)cc1)C(=O)C(=O)NC(C)(C)C (stereo partly drawn)
23 | 7.15 | 6.55 | CC(C)C[C@H](NC(=O)CCCCC1CCSS1)C(=O)NC(Cc1ccc(Br)cc1)C(=O)C(=O)NC1CCCCC1 (stereo partly drawn)
24 | 6.92 | 6.00 | CC(C)C[C@H](NC(=O)CCCCC1CCSS1)C(=O)NC(Cc1ccc(Br)cc1)C(=O)C(=O)NCCCN1CCOCC1 (stereo partly drawn)
25 | 6.64 | 6.10 | CC(C)C[C@H](NC(=O)CCCCC1CCSS1)C(=O)NC(Cc1ccc(Br)cc1)C(=O)C(=O)NCCc1ccccn1 (stereo partly drawn)
26 | 7.62 | 6.40 | CCNC(=O)C(=O)[C@H](Cc1ccc(Br)cc1)NC(=O)[C@H](CC(C)C)NC(=O)CCCCC1CCSS1 (stereo partly drawn)
27 | 7.30 | 5.30 | CC(C)C[C@H](NC(=O)CCCCC1CCSS1)C(=O)NC(Cc1ccc(Br)cc1)C(=O)C(=O)O (stereo partly drawn)
